Data from article PMC2939154 (Nature, 2010).
Substitutions are numbered along the chain they refer to. “Also recorded” adds a separate entry of the source. Ends that are not written are not given here.

T1: NRMT (Homo sapiens, UniProt Q9BV86)
T1 sequence (Q9BV86 1-223): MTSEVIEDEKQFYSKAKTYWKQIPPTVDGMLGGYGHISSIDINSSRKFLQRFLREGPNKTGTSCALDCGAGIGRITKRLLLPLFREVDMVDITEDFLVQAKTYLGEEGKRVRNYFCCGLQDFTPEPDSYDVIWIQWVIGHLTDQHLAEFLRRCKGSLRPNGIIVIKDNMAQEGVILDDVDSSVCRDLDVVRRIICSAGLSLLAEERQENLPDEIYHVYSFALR

B1: murine NRMT-FLAG: murine NRMT-FLAG, not targeted by the human shRNA (protein, UniProt Q8R2U4 1-223, looked up)
N-terminal Xaa-Pro-Lys …: MTSEVIEDEKQFYSKAKTYWKQIPPTVDGMLGGYGHISNIDLNSSRKFLQRFLREGPNKTGTSCALDCGAGIGRITKRLLLPLFRVVDMVDVTEDFLAKAKTYLGEEGKRVRNYFCCGLQDFSPEPGSYDVIWIQWVIGHLTDQHLAEFLRRCKRGLRPNGIIVIKDNMAQEGVILDDVDSSVCRDLEVVRRIIRTAGLSLLAEERQENLPDEIYHVYSFALR
modifications: FLAG tag
B2: RB: tumor suppressor protein RB; endogenous, or N-terminus fused to GFP (Fig. 3g) (protein, UniProt P06400 2-928, looked up)
Retinoblastoma-associated …: PPKTPRKTAATAAAAAAEPPAPPPPPPPEEDPEQDSGPEDLPLVRLEFEETEEPDFTALCQKLKIPDHVRERAWLTWEKVSSVDGVLGGYIQKKKELWGICIFIAAVDLDEMSFTFTELQKNIEISVHKFFNLLKEIDTSTKVDNAMSRLLKKYDVLFALFSKLERTCELIYLTQPSSSISTEINSALVLKVSWITFLLAKGEVLQMEDDLVISFQLMLCVLDYFIKLSPPMLLKEPYKTAVIPINGSPRTPRRGQNRSARIAKQLENDTRIIEVLCKEHECNIDEVKNVYFKNFIPFMNSLGLVTSNGLPEVENLSKRYEEIYLKNKDLDARLFLDHDKTLQTDSIDSFETQRTPRKSNLDEEVNVIPPHTPVRTVMNTIQQLMMILNSASDQPSENLISYFNNCTVNPKESILKRVKDIGYIFKEKFAKAVGQGCVEIGSQRYKLGVRLYYRVMESMLKSEEERLSIQNFSKLLNDNIFHMSLLACALEVVMATYSRSTSQNLDSGTDLSFPWILNVLNLKAFDFYKVIESFIKAEGNLTREMIKHLERCEHRIMESLAWLSDSPLFDLIKQSKDREGPTDHLESACPLNLPLQNNHTAADMYLSPVRSPKKKGSTTRVNSTANAETQATSAFQTQKPLKSTSLSLFYKKVYRLAYLRLNTLCERLLSEHPELEHIIWTLFQHTLQNEYELMRDRHLDQIMMCSMYGICKVKNIDLKFKIIVTAYKDLPHAVQETFKRVLIKEEEYDSIIVFYNSVFMQRLKTNILQYASTRPPTLSPIPHIPRSPYKFPSSPLRIPGGNIYISPLKSPYKISEGLPTPTKMTPRSRILVSIGESFGTSEKFQKINQMVCNSDRVLKRSAEGSNPPKPLKKLRFDIEGSDEADGSKHLPGESKFQQKLAEMTSTRTRMQKQKMNDSMDTSNKEEK
B3: FLAG-NRMT: N-terminally FLAG-tagged NRMT (protein, UniProt Q9BV86 1-223, looked up)
N-terminal Xaa-Pro-Lys …: T1 sequence (Q9BV86 1-223)
modifications: N-terminal FLAG tag
B4: myosin light chain 2: mouse protein identified in anti-me3-SPK immunoprecipitates (protein, UniProt P51667 2-166, looked up)
Myosin regulatory light chain …: APKKAKKRIEGGSSNVFSMFEQTQIQEFKEAFTIMDQNRDGFIDKNDLRDTFAALGRVNVKNEEIDEMIKEAPGPINFTVFLTMFGEKLKGADPEETILNAFKVFDPEGKGSLKADYVREMLTTQAERFSKEEIDQMFAAFPPDVTGNLDYKNLVHIITHGEEKD
B5: RCC1-His6: recombinant RCC1 with C-terminal His6 tag (protein)
chain: MSPKRIAKRRSPPADAIPKSKKVKVSHRSHSTEPGLVLTLGQGDVGQLGLGENVMERKKPALVSIPEDVVQAEAGGMHTVCLSKSGQVYSFGCNDEGALGRDTSVEGSEMVPGKVELQEKVVQVSAGDSHTAALTDDGRVFLWGSFRDNNGVIGLLEPMKKSMVPVQVQLDVPVVKVASGNDHLVMLTADGDLYTLGCGEQGQLGRVPELFANRGGRQGLERLLVPKCVMLKSRGSRGHVRFQDAFCGAYFTFAISHEGHVYGFGLSNYHQLGTPGTESCFIPQNLTSFKNSTKSWVGFSGGQHHTVCMDSEGKAYSLGRAEYGRLGLGEGAEEKSIPTLISRLPAVSSVACGASVGYAVTKDGRVFAWGMGTNYQLGTGQDEDAWSPVEMMGKQLENRVVLSVSSGGQHTVLLVKDKEQS
modifications: left off: His6, C-terminal, state not stated
B6: NRMT(Lys169): NRMT mutant at Asn169 (protein)
chain: TSEVIEDEKQFYSKAKTYWKQIPPTVDGMLGGYGHISSIDINSSRKFLQRFLREGPNKTGTSCALDCGAGIGRITKRLLLPLFREVDMVDITEDFLVQAKTYLGEEGKRVRNYFCCGLQDFTPEPDSYDVIWIQWVIGHLTDQHLAEFLRRCKGSLRPNGIIVIKDKMAQEGVILDDVDSSVCRDLDVVRRIICSAGLSLLAEERQENLPDEIYHVYSFALR
B7: RCC1: regulator of chromosome condensation 1, Ran guanine nucleotide-exchange factor (protein, UniProt P18754 2-421, looked up)
Regulator of chromosome …: SPKRIAKRRSPPADAIPKSKKVKVSHRSHSTEPGLVLTLGQGDVGQLGLGENVMERKKPALVSIPEDVVQAEAGGMHTVCLSKSGQVYSFGCNDEGALGRDTSVEGSEMVPGKVELQEKVVQVSAGDSHTAALTDDGRVFLWGSFRDNNGVIGLLEPMKKSMVPVQVQLDVPVVKVASGNDHLVMLTADGDLYTLGCGEQGQLGRVPELFANRGGRQGLERLLVPKCVMLKSRGSRGHVRFQDAFCGAYFTFAISHEGHVYGFGLSNYHQLGTPGTESCFIPQNLTSFKNSTKSWVGFSGGQHHTVCMDSEGKAYSLGRAEYGRLGLGEGAEEKSIPTLISRLPAVSSVACGASVGYAVTKDGRVFAWGMGTNYQLGTGQDEDAWSPVEMMGKQLENRVVLSVSSGGQHTVLLVKDKEQS
B8: PPK-RCC1-His6: RCC1 possessing a Pro2 residue, His6 tagged (protein, UniProt P18754 2-421, looked up, variant S2P)
Regulator of chromosome …: B7 Regulator of chromosome … with S1P
modifications: His6 tag
B9: kelch-like protein 31: mouse protein identified in anti-me3-SPK immunoprecipitates (protein, UniProt Q8BWA5 2-634, looked up)
Kelch-like protein 31: APKKKTIKKNKAEINEMTIIVEDSPLSKLNALNGLLEGSNSLSCVSSELTDTSYGPNLLEGLSKMRQESFLCDLVIGTKTKSFDVHKSVMASCSEYFYNILKNDPSTKRVDLNDIAPLGLATVIAYAYTGKLTLSLYTIGSIISAAVYLQIHTLVKMCSDFLIREISVENCMYVVNIAETYSLKNAKATAQKFIRDNFIEFAESEQFMKLTFEQINELLVDDDLQLPSELVAFQIAMKWLEFDQKRVKHAADLLSNIRFGTISAQDLVNYVQTVPRMMQDADCHKLLVDAMNYHLLPYHQNTLQSRRTRIRGGCRVLITVGGRPGLTEKSLSRDILYRDPENGWSKLTEMPAKSFNQCVAVMDGFLYVAGGEDQNDARNQAKHAVSNFCRYDPRFNTWIHLGSMNQKRTHFSLSVFNGLLYAVGGRNSEGSLASLECYVPSTNQWQPKAPLEVARCCHASAVADGRVIVTGGYIGSAYSRSVCAYDPALDAWQELPQLSTPRGWHCAVALGDRLYVMGGSQLGPRGERVDVLTVESFSPAARQWSFVAPLPVGVSTAGVSALHGRAYLLGGWNEGDKKYKKCIQCFNPELNEWTEDDELPEATVGVSCCTLAMPNSVSRESRASSVSSVPVSI

Legend:
[1] = test system: N-terminally methylated proteins; details: mouse spleen and cardiac lysates, anti-me3-SPK immunoprecipitation
[2] = molecular target: T1, NRMT; assay: isothermal titration calorimetry; assay type: binding; details: ITC, 25OC, methyltransferase buffer pH 8.0
Procedure, shortened: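 Isothermal titration calorimetry of NRMT binding to peptide ligands: the wild-type RCC1 N-terminal peptide and a mutant peptide with Gln in place of Lys4. This tests whether Lys4 is needed for substrate binding. The readout is binding affinity.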

[3] = molecular target: N-terminal RCC1 methyltransferase (NRMT) (not stated (human or mouse cDNA cloned)) (UniProt Q9BV86); assay: ITC
[4] = test system: RCC1 methylation in 293LT cells; assay: NRMT lentiviral knockdown and rescue in 293LT cells, immunoblot; assay type: cell-based; details: murine NRMT, not targeted by human shRNA
[5] = molecular target: T1, NRMT; assay: in vitro methylation assay of protein substrates by NRMT, immunoblot; assay type: biochemical; details: 50mM Tris, 50mM K Acetate, pH 8.0, 100 µM SAM, 1 h at 30°C
[6] = test system: SPK-RCC1; assay type: biochemical, human; details: in vitro methylation of SPK-RCC1

Molecule	N-terminal methylation identified by MS [1]	in vitro methylation (enzyme FLAG-NRMT or His6-NRMT; substrate protein) [5]	other results
myosin light chain 3: mouse protein identified in anti-me3-SPK immunoprecipitates	N-terminally methylated	–	–
H-SPKRIAKRRSPP	–	–	ΔH (exothermic binding) [2]: -9.8 kcal/mol
wild-type 12-residue RCC1 N-terminal peptide	–	–	Kd [3]: 70 µM; dH [3]: -9.8 kcal/mol
B1	–	–	RCC1 methylation levels, rescue in NRMT knockdown cells [4]: rescues RCC1 methylation levels; also recorded: RCC1 methylation was rescued
B2	–	can methylate in vitro; also recorded: able to methylate	–
B3	–	methylates RCC1-His6	–
B4	N-terminally methylated	–	–
B5	–	di-and trimethylates	–
B6	–	–	methylation activity of NRMT mutant [6]: no activity
B7	N-terminally methylated	–	–
B8	–	dimethylates	–
B9	N-terminally methylated	–	–
